{
  "source": "ChEMBL document CHEMBL2346561",
  "about": "“Development of 2'-substituted (2S,1'R,2'S)-2-(carboxycyclopropyl)glycine analogues as potent N-methyl-d-aspartic acid receptor agonists” (J Med Chem, 2013)",
  "key": {"[1]": {"target": "Ionotropic glutamate receptor NMDA 1/2D (Rattus norvegicus) (UniProt P35439+Q62645)", "experiment": "Ratio of compound Imax to glutamate Imax for rat recombinant wild type GluN1/GluN2D receptor; call rule not given here", "type": "protein-complex assay"}, "[2]": {"target": "Glutamate NMDA receptor; Grin1/Grin2c (Rattus norvegicus) (UniProt P35439+Q00961)", "experiment": "Ratio of compound Imax to glutamate Imax for rat recombinant wild type GluN1/GluN2C receptor", "type": "protein-complex assay"}, "[3]": {"target": "Glutamate NMDA receptor; Grin1/Grin2b (Rattus norvegicus) (UniProt P35439+Q00960)", "experiment": "Ratio of compound Imax to glutamate Imax for rat recombinant wild type GluN1/GluN2B receptor", "type": "protein-complex assay"}, "[4]": {"target": "Glutamate NMDA receptor; Grin1/Grin2a (Rattus norvegicus) (UniProt P35439+Q00959)", "experiment": "Ratio of compound Imax to glutamate Imax for rat recombinant wild type GluN1/GluN2A receptor", "type": "protein-complex assay"}, "[5]": {"target": "Ionotropic glutamate receptor NMDA 1/2D (Rattus norvegicus, UniProt P35439+Q62645)", "experiment": "Agonist activity at rat recombinant wild type GluN1/GluN2D receptor expressed in Xenopus laevis oocytes by two electrode voltage clamp technique", "type": "cell-based, Oocyte", "in_short": "(§1)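 cRNA-injected Xenopus oocytes co-expressing GluN1 with GluN2A, 2B, 2C or 2D; two-electrode voltage clamp at −60 to −40 mV; perfusion with extracellular solution (mM: 90 NaCl, 0.5 BaCl₂, 1 KCl, 0.01 EDTA, 10 HEPES, pH 7.4) always containing 50 μM glycine. Concentration–response data per oocyte fitted to Hill equation; mean logEC₅₀ and nH ± SEM across oocytes.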"}, "[6]": {"target": "Glutamate NMDA receptor; Grin1/Grin2c (Rattus norvegicus, UniProt P35439+Q00961)", "experiment": "Agonist activity at rat recombinant wild type GluN1/GluN2C receptor expressed in Xenopus laevis oocytes by two electrode voltage clamp technique", "type": "cell-based, Oocyte", "in_short": "as §1"}, "[7]": {"target": "Glutamate NMDA receptor; Grin1/Grin2a (Rattus norvegicus, UniProt P35439+Q00959)", "experiment": "Agonist activity at rat recombinant wild type GluN1/GluN2A receptor expressed in Xenopus laevis oocytes by two electrode voltage clamp technique", "type": "cell-based, Oocyte", "in_short": "as §1"}, "[8]": {"target": "Glutamate NMDA receptor; Grin1/Grin2b (Rattus norvegicus, UniProt P35439+Q00960)", "experiment": "Agonist activity at rat recombinant wild type GluN1/GluN2B receptor expressed in Xenopus laevis oocytes by two electrode voltage clamp technique", "type": "cell-based, Oocyte", "in_short": "as §1"}, "[9]": {"target": "Glutamate NMDA receptor", "experiment": "Displacement of [3H]CGP39653 from NMDA receptor in rat cortical synaptosomes", "type": "subcellular, Brain", "in_short": "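Rat cortical synaptosome membranes; 2 nM [³H]CGP 39653 (Kd = 6 nM) as radioligand for native NMDA receptors; Ki derived from displacement via Cheng-Prusoff relationship.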"}, "[10]": {"experiment": "Displacement of [3H]KA from KA receptor in rat cortical synaptosomes", "type": "subcellular, Brain"}, "[11]": {"experiment": "Displacement of [3H]AMPA from AMPA receptor in rat cortical synaptosomes", "type": "subcellular, Brain"}},
  "data": [
    {"smiles": "C[C@]1(C(=O)O)C[C@H]1[C@H](N)C(=O)O", "values": [
      {"measurement": "Ratio", "setting": "[1]", "result": 0.83},
      {"measurement": "Ratio", "setting": "[2]", "result": 0.81},
      {"measurement": "Ratio", "setting": "[3]", "result": 1.14},
      {"measurement": "Ratio", "setting": "[4]", "result": 0.94},
      {"measurement": "EC50", "setting": "[5]", "result": 26, "unit": "nM"},
      {"measurement": "EC50", "setting": "[6]", "result": 124, "unit": "nM"},
      {"measurement": "EC50", "setting": "[7]; read-out: EC50", "result": 277, "unit": "nM"},
      {"measurement": "EC50", "setting": "[8]", "result": 45, "unit": "nM"},
      {"measurement": "Ki", "setting": "[9]", "result": 8, "unit": "nM"},
      {"measurement": "Ki", "setting": "[10]", "result": 110, "unit": "nM"},
      {"measurement": "Ki", "setting": "[11]", "result": 29000, "unit": "nM"}
    ]},
    {"smiles": "CCCc1cnn(O)c1[C@@H](N)C(=O)O", "values": [
      {"measurement": "Ratio", "setting": "[1]", "result": 0.37},
      {"measurement": "Ratio", "setting": "[2]", "result": 0.22},
      {"measurement": "Ratio", "setting": "[3]", "result": 0.06},
      {"measurement": "EC50", "setting": "[5]", "result": 153000, "unit": "nM"},
      {"measurement": "EC50", "setting": "[6]", "result": 429000, "unit": "nM"},
      {"measurement": "EC50", "setting": "[7]; oocyte", "result": "Not Active"},
      {"measurement": "EC50", "setting": "[8]", "result": 105000, "unit": "nM"},
      {"measurement": "Ki", "setting": "[9]", "result": 14000, "unit": "nM"},
      {"measurement": "Ki", "setting": "[10]", "result": "> 100000", "unit": "nM"},
      {"measurement": "Ki", "setting": "[11]", "result": "> 100000", "unit": "nM"}
    ]},
    {"smiles": "CCC[C@]1(C(=O)O)C[C@H]1[C@H](N)C(=O)O", "values": [
      {"measurement": "Ratio", "setting": "[1]", "result": 0.89},
      {"measurement": "Ratio", "setting": "[2]", "result": 0.7},
      {"measurement": "Ratio", "setting": "[3]", "result": 1.05},
      {"measurement": "Ratio", "setting": "[4]", "result": 0.67},
      {"measurement": "EC50", "setting": "[5]", "result": 6560, "unit": "nM"},
      {"measurement": "EC50", "setting": "[6]", "result": 29900, "unit": "nM"},
      {"measurement": "EC50", "setting": "[7]; read-out: EC50", "result": 46300, "unit": "nM"},
      {"measurement": "EC50", "setting": "[8]", "result": 15800, "unit": "nM"},
      {"measurement": "Ki", "setting": "[9]", "result": 1200, "unit": "nM"},
      {"measurement": "Ki", "setting": "[10]", "result": 21000, "unit": "nM"},
      {"measurement": "Ki", "setting": "[11]", "result": "> 100000", "unit": "nM"}
    ]},
    {"smiles": "N[C@H](C(=O)O)[C@@H]1C[C@@H]1C(=O)O", "values": [
      {"measurement": "Ratio", "setting": "[1]", "result": 1.11},
      {"measurement": "Ratio", "setting": "[2]", "result": 0.9},
      {"measurement": "Ratio", "setting": "[3]", "result": 1.23},
      {"measurement": "Ratio", "setting": "[4]", "result": 0.99},
      {"measurement": "EC50", "setting": "[5]", "result": 36, "unit": "nM"},
      {"measurement": "EC50", "setting": "[6]", "result": 110, "unit": "nM"},
      {"measurement": "EC50", "setting": "[7]; read-out: EC50", "result": 262, "unit": "nM"},
      {"measurement": "EC50", "setting": "[8]", "result": 83, "unit": "nM"},
      {"measurement": "Ki", "setting": "[9]", "result": 6.5, "unit": "nM"},
      {"measurement": "Ki", "setting": "[10]", "result": 310, "unit": "nM"},
      {"measurement": "Ki", "setting": "[11]", "result": 1100, "unit": "nM"}
    ]},
    {"smiles": "NC(C(=O)O)c1ccnn1O", "note": "(racemic)", "values": [
      {"measurement": "Ratio", "setting": "[2]", "result": 0.52},
      {"measurement": "Ratio", "setting": "[3]", "result": 0.58},
      {"measurement": "Ratio", "setting": "[4]", "result": 0.45},
      {"measurement": "Ki", "setting": "[10]", "result": "> 100000", "unit": "nM"},
      {"measurement": "Ki", "setting": "[11]", "result": "> 100000", "unit": "nM"}
    ]},
    {"smiles": "CCCC[C@]1(C(=O)O)C[C@H]1[C@H](N)C(=O)O", "values": [
      {"measurement": "Ratio", "setting": "[1]", "result": 0.94},
      {"measurement": "Ratio", "setting": "[2]", "result": 0.85},
      {"measurement": "Ratio", "setting": "[3]", "result": 1.07},
      {"measurement": "Ratio", "setting": "[4]", "result": 0.65},
      {"measurement": "EC50", "setting": "[5]", "result": 3300, "unit": "nM"},
      {"measurement": "EC50", "setting": "[6]", "result": 16000, "unit": "nM"},
      {"measurement": "EC50", "setting": "[7]; read-out: EC50", "result": 28800, "unit": "nM"},
      {"measurement": "EC50", "setting": "[8]", "result": 10200, "unit": "nM"},
      {"measurement": "Ki", "setting": "[9]", "result": 1300, "unit": "nM"},
      {"measurement": "Ki", "setting": "[10]", "result": "> 100000", "unit": "nM"},
      {"measurement": "Ki", "setting": "[11]", "result": "> 100000", "unit": "nM"}
    ]},
    {"smiles": "CC[C@]1(C(=O)O)C[C@H]1[C@H](N)C(=O)O", "values": [
      {"measurement": "Ratio", "setting": "[1]", "result": 0.91},
      {"measurement": "Ratio", "setting": "[2]", "result": 0.81},
      {"measurement": "Ratio", "setting": "[3]", "result": 1.02},
      {"measurement": "Ratio", "setting": "[4]", "result": 0.83},
      {"measurement": "EC50", "setting": "[5]", "result": 80, "unit": "nM"},
      {"measurement": "EC50", "setting": "[6]", "result": 540, "unit": "nM"},
      {"measurement": "EC50", "setting": "[7]; read-out: EC50", "result": 1180, "unit": "nM"},
      {"measurement": "EC50", "setting": "[8]", "result": 272, "unit": "nM"},
      {"measurement": "Ki", "setting": "[9]", "result": 61, "unit": "nM"},
      {"measurement": "Ki", "setting": "[10]", "result": 610, "unit": "nM"},
      {"measurement": "Ki", "setting": "[11]", "result": "> 100000", "unit": "nM"}
    ]}
  ]
}
